Only some compounds are listed: those with a hit (about 1.3% of all), similar ones and a draw of the others.
HIV Rev-RRE inh: HIV Rev-RRE protein-RNA interaction inhibition; 97,000 tested, 0.79% active; AID 704; P05866; Rev peptide-RRE RNA binding, FRET; inhibition, % at 8 µM;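 active = inhibition above the screen-wide mean plus 3 SD, cut at about 35% in these data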
Target sequence (P05866 whole entry, looked up): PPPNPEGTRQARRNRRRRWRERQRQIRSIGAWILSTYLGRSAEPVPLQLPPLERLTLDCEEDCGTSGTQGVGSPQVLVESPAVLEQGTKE
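assay system = Cy5-tagged RRE RNA duplex with fluorescein-tagged Rev peptide | incubation = 5 + 15 min at 25 °C | also added = labelled Rev peptide | measure = % inhibition of FRET ratio versus controls | benchmarks = DMSO wells as 0% and neomycin B wells as 100% inhibition | measured by = FRET fluorescence readout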
LYP inh 2: LYP (human) phosphatase inhibition. Q9Y2R2. recombinant LYP catalytic domain, DiFMUP fluorescence. inhibition, % at 2 µM. 96,000 tested, 0.21% active. AID 640;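 active = inhibition at 2 µM at or above a set limit, the screen mean plus 3 SD, cut at about 24% in these data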
LYP act: increases human PTPN22 phosphatase activity; Q9Y2R2; recombinant LYP, DiFMUP fluorescence; 0 = plate median, 100 = signal doubled; activation, % at 2 µM; 96,000 tested, 0.11% active;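 active = activation at 2 µM above a set limit, the mean plus 5 SD, cut at about 37% in these data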
EphB4 antag: antagonists of human EphB4-ephrin-B2 interaction; P54760; EphB4 LBD / TNYL-RAW-Alexa532 peptide, fluorescence polarization; inhibition, % at 7 µM; 97,000 tested, 0.15% active; AID 720;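 active = inhibition above the screen-wide mean inhibition plus 3 SD, cut at about 15% in these data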
A number is an active result; - = inactive; . = no result given; [ ] = another dose, or the depositor's remark.

SMILES	HIV Rev-RRE inh	LYP inh 2	LYP act	EphB4 antag
O=C1C2C(C(=O)N1Cc1ccco1)C1C=CC2C12CC2 (centres undefined)	-	-	-	-
O=C(CSc1nnc(-c2ccncc2)n1CC1CCCO1)Nc1nccs1 (centres undefined)	-	-	-	-
O=C1c2ccccc2S(=O)(=O)N1Cc1nnc(-c2ccccc2Br)o1	-	-	-	-
COc1ccc(C2(CNC(=O)Cc3ccc(OC)c(OC)c3)CCOCC2)cc1	-	-	-	-
CCOC(=O)c1sc2nc(CC(=O)OC)nc(NCC(=O)OC)c2c1C	-	-	-	-
Cn1cccc1C(=S)N=P(C1CCCCC1)(N1CCOCC1)N1CCOCC1	-	-	-	-
CCOC(=O)N1CCC(n2c(SCC(=O)NCCC3=CCCCC3)nc3ccccc3c2=O)CC1	-	-	-	15.4
COc1ccc2cc(C3(C)NC(=O)NC3=O)ccc2c1 (centres undefined)	37	-	-	-
O=c1[nH]c2cc3c(cc2cc1CN(CCc1ccccc1)Cc1nnnn1CC1CCCO1)OCO3 (centres undefined)	41	-	-	-
O=c1[nH]c2cc3c(cc2cc1CN(Cc1nnnn1CC1CCCO1)C1CCCCC1)OCO3 (centres undefined)	39	-	-	-
C=CCOc1c(Br)cc(CNc2ccc(NC(=O)C(C)C)c(OC)c2)cc1OC	-	-	-	-
O=C(NCC1(c2ccccc2)CCCC1)c1cccc(Br)c1	-	-	-	-
Nc1nonc1-c1nc2ccccc2n1CC(=O)N/N=C\c1ccc(-c2ccc(Cl)cc2)o1	-	-	-	-
Cc1cccc(N(C(=O)c2ccc(Cl)cc2)C2CS(=O)(=O)CC2OC(=O)c2ccc(Cl)cc2)c1 (centres undefined)	-	25	-	-
O=C(c1cccn2c(=O)c3cc4ccccc4cc3nc12)N1CCN(c2ccccc2)CC1	44.2	-	-	-
CCCN1C=CC(=C/C=C(\C#N)C(=O)OCC)C=C1	136[fluorescence artefact?]	-	-	-
Fc1ccc(Sc2cc(Cl)c(-c3ccccc3)nn2)cc1	-	-	-	20
CCOC(=O)N1CCC(n2c(SCC(=O)N3CCCC3)nc3ccccc3c2=O)CC1	-	-	-	-
O=C1c2ccccc2C(=O)N1CCCN1CCN(CCCN2C(=O)c3ccccc3C2=O)CC1	-	-	-	-
CN1CCc2c(sc3c2C(=O)NC(c2ccccn2)N3)C1 (centres undefined)	43	-	-	-
C/C(=N\Nc1nnc(C)c(=O)[nH]1)C(=O)O	-	-	-	-
COc1ccc(CCn2nnnc2C(C(C)C)N2CCN(c3ncccn3)CC2)cc1OC (centres undefined)	-	-	-	-
O=C1C2C3C=CC(C3)C2C(=O)N1CCc1ccccc1 (centres undefined)	-	-	-	-
COc1ccc2c(CC(=O)Nc3c(C)n(C)n(-c4ccccc4)c3=O)coc2c1	-	-	-	-
CCn1c(SCc2nc3sc(C(=O)O)c(C)c3c(=O)[nH]2)nc2ccccc21	60.1	-	-	-
SMILES	HIV Rev-RRE inh	LYP inh 2	LYP act	EphB4 antag
Cc1[nH]c2ccccc2c1/C=N/Nc1ccc([N+](=O)[O-])cc1S(=O)(=O)Nc1ccc(Cl)cc1	40.5	-	-	-
O=C1C2C(C(=O)N1CCc1ccccc1)C1C=CC2C12CC2 (centres undefined)	-	45	-	-
COc1ccc(N=C2S/C(=C\c3ccc(N4CCOCC4)o3)C(=O)N2CCc2c[nH]c3ccccc23)cc1	131.3[fluorescence artefact?]	-	-	-
COC(=O)c1ccccc1OCCCOc1ccc(C=O)cc1OC	-	-	-	-
COc1ccc2cc3cc(C(=O)N4CCN(Cc5ccc6c(c5)OCO6)CC4)oc3nc2c1	-	26	-	-
CCOC(=O)C1CCN(S(=O)(=O)Cc2ccccc2)C1=O (centres undefined)	-	-	-	15.4
CC(=O)[C@@H]1[C@@H]2C(=O)N(C3CCCCC3)C(=O)[C@@H]2C2c3ccccc3C=CN21 (some centres undefined)	41	-	-	-
CCC(C)N(C(=O)c1csnn1)C(C(=O)NCc1ccc(F)cc1)c1ccco1 (centres undefined)	-	-	-	-
CNc1nnc(-c2cc3cc(Cl)ccc3oc2=O)s1	79	-	-	-
COc1cc([C@@H]2[C@H]3CNCC=C3C(C#N)=C(N)C2(C#N)C#N)ccc1OC(C)C	50	-	-	-
CC(=O)[C@H]1[C@@H]2C(=O)N(c3cccc(Cl)c3)C(=O)[C@@H]2[C@H]2c3ccccc3C=CN21	60	-	-	-
Cc1ccc(NC(=O)Cn2c(=O)oc3cc(S(=O)(=O)N4CCC(C)CC4)ccc32)cc1C	-	-	-	-
O=C1CN(C(=O)CCCc2c[nH]c3ccccc23)c2ccccc2N1	-	-	-	-
CCOC(=O)c1sc2nc(CC(=O)OC)nc(NCc3ccco3)c2c1C	38.8	-	-	-
CCOC(=O)N1CCC(n2c(SCC(=O)NCc3ccccc3)nc3ccccc3c2=O)CC1	-	-	-	16.1
O=C(CO/N=C/c1cccc([N+](=O)[O-])c1)Nc1ccc2ccccc2c1	-	-	-	-
O=C1c2cccc3c(N4CCCCC4)ccc(c23)C(=O)N1c1ccccn1	126.3[fluorescence artefact?]	-	-	-
Nc1c(N2CCOCC2)cc(Cl)c2nonc12	-	-	-	-
O=C1c2cccc3c(N4CCCCC4)ccc(c23)C(=O)N1c1ccc(Cl)cn1	120.9[fluorescence artefact?]	-	-	-
Cn1c(=O)c(-c2ccccc2)nc2ccccc21	-	-	-	-
CCOC(=O)C1CCN(C(=O)CN(c2ccc3c(c2)OCO3)S(C)(=O)=O)CC1	-	-	-	-
N#CC1=C(N)SC(N)=C(C#N)C1CCC1CCCCC1	68	-	-	-
O=[N+]([O-])c1cccc(/C=C/c2nc(C=Nc3ccc4ccccc4c3)c(O)o2)c1	48.5	-	-	-
CC(C)(C)CC(=O)NC(=S)N1CCCCCC1	-	-	-	-
Cc1ccc(NC(=O)CN2C(=O)S/C(=C/c3ccc(-c4cc(C(=O)O)ccc4C)o3)C2=O)cc1C	-	34.8	-	-
SMILES	HIV Rev-RRE inh	LYP inh 2	LYP act	EphB4 antag
Cc1[nH]n(-c2ccccc2)c(=O)c1C1(C(F)(F)F)C(=O)N(c2ccccc2)C2=C1C(=O)CC(C)(C)C2 (centres undefined)	-	-	-	-
Cc1ccc(S(=O)(=O)c2c(COC(=O)c3ccc(Cl)cc3)c(-c3ccccc3)nn2C)cc1	73	-	-	-
CC(C)(C)C(=O)[C@@H]1[C@@H]2C(=O)N(Cc3ccccc3)C(=O)[C@@H]2[C@H]2c3ccccc3C=CN12	-	-	-	-
CCC(C)(C)NC(=O)C(c1ccco1)N(C(=O)c1csnn1)c1cccc(F)c1 (centres undefined)	-	-	-	17.1
Cc1ccc(C(C2C(=O)CC(C)(C)CC2=O)C2C(=O)CC(C)(C)CC2=O)s1	-	-	-	-
O=C1CC(=O)N(Cc2ccco2)C(=S)N1	77	-	-	-
O=c1[nH]c(Nc2ccc(F)cc2)cc2ccccc12	47.1	-	-	-
Cn1nc(-c2ccccc2)c2nc3ccccc3nc21	92.2[fluorescence artefact?]	-	-	-
CCCOC(=O)C1C2C=CC(C2)C1C(=O)OCC(=O)c1ccccc1 (centres undefined)	-	-	-	-
O=C(Nc1ccccc1)c1ccc(CSc2ncccn2)cc1	-	-	-	-
